HCT116 bCat-KO: beta-catenin-lacking colon tumor cell growth suppression; HCT116 beta-catenin knockout viability, CellTiter-Glo, 60 h; stronger effect = lower value; viability, % at 10 µM; actives 1.5% (n = 140,000); AID 818;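 active means viability at or under a set limit, the compound median less 4 SD, cut at about 6% in these data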;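 further: 0% = Hyamine 1622 control at 20 µM and 100% = untreated cell control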
Lmaj promast: reduces viability of Leishmania major promastigotes; resazurin fluorescence viability; inhibition, % at 10 µM; actives 9% (n = 200,000); in the data active means inhibition above about 50%;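 further: promastigotes grown with compound for 44 hours at 28 °C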
PMI act hi M6P: activators of human phosphomannose isomerase at near-saturating mannose 6-phosphate; P34949; coupled PMI enzyme assay, resazurin fluorescence, 20 min; stronger effect = higher value; 1 = untreated enzyme, 0 = substrate-free blank; activation factor at 20 µM; actives 0.34% (n = 190,000); AID 1216;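 active means activation factor of 2 or more at 20 µM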
Target sequence (P34949 whole entry, looked up): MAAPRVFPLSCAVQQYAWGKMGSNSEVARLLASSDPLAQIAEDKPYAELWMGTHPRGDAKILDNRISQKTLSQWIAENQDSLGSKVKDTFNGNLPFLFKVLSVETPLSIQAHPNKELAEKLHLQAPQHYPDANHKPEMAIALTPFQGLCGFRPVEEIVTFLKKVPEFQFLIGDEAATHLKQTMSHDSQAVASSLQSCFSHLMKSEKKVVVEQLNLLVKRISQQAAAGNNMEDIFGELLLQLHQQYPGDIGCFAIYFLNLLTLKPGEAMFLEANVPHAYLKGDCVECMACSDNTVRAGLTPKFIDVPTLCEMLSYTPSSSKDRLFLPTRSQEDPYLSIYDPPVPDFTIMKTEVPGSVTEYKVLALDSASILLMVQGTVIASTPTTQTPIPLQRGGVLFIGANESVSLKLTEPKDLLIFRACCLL
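Test system: Human PMI in coupled enzyme assay | Input: 15 ng/mL PMI | Medium: HEPES-buffered pH 7.4 with magnesium and detergent | Compound: One concentration, 20 µM, in 1% DMSO | Incubation: Enzyme reaction with compound 20 min at room temperature | Detection: Diaphorase-driven resazurin-to-resorufin fluorescence, excitation 544, emission 590 nm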
PMI activator: increases human mannose-6-phosphate isomerase activity; activation factor at 20 µM; P34949; actives 0.005% (n = 190,000); purified human PMI, coupled resazurin fluorescence, 20 min; stronger effect = higher value; 1 = vehicle control, 0 substrate-free wells; AID 1214;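 active means activation factor of 2 or more at 20 µM, relative to plate controls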
HCT116 PTEN-null: PTEN-deleted cell growth suppression. HCT116 PTEN-null viability, CellTiter-Glo, 60 h; stronger effect = lower value. viability, % at 10 µM. actives 1.2% (n = 140,000);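 active means viability at or below a set limit, 4 SD under the median of all tested compounds, cut at about 3.7% in these data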;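 further: PTEN knockout HCT116 line with beta catenin targeted HCT116 as companion control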
Starred values were filed as active, the others as inactive; . = no result shown. In the library only some 9.6% were active in any assay of this set; here they are far more common.

SMILES	HCT116 bCat-KO	Lmaj promast	PMI act hi M6P	PMI activator	HCT116 PTEN-null
CCOc1ccc(S(=O)(=O)NCCCN2CCOCC2)c2ccccc12	85.7	85.3*	0.9	0.9	88.4
COc1ccc2c(CC(=O)Nc3ccccc3OC)coc2c1	.	-1.4	0.9	1	.
CCn1c2ccccc2c2cc(/C=N/NC(=O)c3ccc(O)cc3)ccc21	28.6	67.1*	0.9	0.8	34.1
Cc1ccc2c(CN3CCN(Cc4ccc5c(c4)OCO5)CC3)cc(=O)oc2c1C	69.4	73.4*	1	1	61.9
Cc1ccc2oc(-c3cccc(NC(=S)NC(=O)/C=C/c4ccco4)c3)nc2c1	60.0	100.3*	1	0.9	52.9
CCc1c(C)nc2cc(-c3ccc(OC)cc3)[nH]n2c1=O	80.8	58.4*	1	1	89.3
CCCCN(CC)S(=O)(=O)c1ccc(C(=O)Nc2nnc(-c3ccccc3Cl)o2)cc1	15.9	99.0*	1.2	1.1	15.8
CN(Cc1ccccc1F)c1ccc(S(=O)(=O)N2CCCC2)cn1	.	98.2*	1	1.1	.
CCOc1ccc2c(c1)OC(c1ccc(C)cc1)(C(F)(F)F)NC2=O (stereo unspecified)	14.7	100.3*	1	1.1	14.3
O=[N+]([O-])c1ccc2nc(-c3ccc(OC(F)F)cc3)cn2c1	.	-4.5	1	1.3	.
COc1ccc(NC(=O)CSc2ccccc2)c([N+](=O)[O-])c1	.	-5.2	1	0.9	.
O=c1cc(-c2ccco2)oc2ccc(Cl)cc12	105.3	-6.8	1	0.9	96.8
COC(=O)[C@@]1(Cc2ccc(OC)cc2)[C@H]2c3cc(C(=O)N4CCCC4)n(CCn4cc([N+](=O)[O-])nc4C)c3C[C@H]2CN1C(=O)c1ccccc1	93.7	-3.5	1.1	1	95.1
Cc1cc2ccccn2c1C(=O)Nc1ccccc1	.	-3.4	1	0.9	.
NC(CSCc1cccc(Br)c1)C(=O)O (stereo unspecified)	.	1.9	1.1	1	.
CCOC(=O)CSc1ccc(-c2nc3cc(C)c(C)cc3[nH]2)cn1	99.3	56.6*	1.1	1.1	90.7
COc1ccc2cc(-c3cc(C(=O)OCC(=O)NC4CCS(=O)(=O)C4)c4ccccc4n3)ccc2c1 (stereo unspecified)	67.7	60.0*	0.8	1	62.0
COc1cc(C)c(NC(c2ccccc2)c2ccccc2)cc1OC	.	90.9*	0.8	0.8	.
O=C(NNc1ccccn1)C(c1ccccc1)c1ccccc1	.	-1.1	1	0.5	.
CCOc1cc(NC(=O)CC(C)C)c(OCC)cc1NC(=O)CCn1nnc2ccccc21	89.8	0.1	1	1	89.4
CCNC(=S)N1CCN(c2ccc([N+](=O)[O-])cc2)CC1	107.8	5.1	0.9	1	95.8
O=S(=O)(c1ccccc1)N1CCC(N2CCN(c3ccccc3)CC2)CC1	.	.	1	0.9	.
CCN(CC)S(=O)(=O)c1ccc(C)c(NC(=S)NNC(=O)C2CC2)c1	88.5	39.5	1.1	1	101.8
Cc1ccccc1CC1(CO)CCCN(Cc2nc(-c3cccs3)oc2C)C1 (stereo unspecified)	.	54.8*	1	0.8	.
O=C(CN1C(=O)NC(Cc2c[nH]c3ccccc23)C1=O)Nc1cccc(S(=O)(=O)N2CCCCCC2)c1 (stereo unspecified)	56.1	64.3*	0.9	0.8	61.1
SMILES	HCT116 bCat-KO	Lmaj promast	PMI act hi M6P	PMI activator	HCT116 PTEN-null
CC(C)(C)C1CCC(=NNc2ccc(S(N)(=O)=O)cc2[N+](=O)[O-])CC1 (stereo unspecified)	66.5	85.2*	0.9	0.8	70.8
COC(=O)c1oc2ccc(Br)cc2c1NC(=O)CCN1CCOCC1	85.4	12.9	0.9	0.9	92.3
COC(=O)c1ccc(/C=C/C(=O)c2ccc(OC)c(OC)c2)cc1	3.3*	39.6	0.9	1	1.6*
CCOC(=O)c1cc(C)sc1/N=C/C1=C(O)CCCC1=O	96.1	-3.8	0.8	1	94.9
COc1ccc(C(=O)OC(COc2ccccc2)Cn2ccnc2)cc1 (stereo unspecified)	66.4	100.0*	1.2	1.2	74.1
CN1CCN(CCCNC(=O)c2ccc(/C=C3\Sc4ccccc4N(Cc4ccc(F)cc4)C3=O)cc2)CC1	.	100.3*	1	0.9	.
O=S(=O)(c1ccccc1)c1nc(-c2ccco2)oc1Nc1ccccc1	98.2	76.0*	1	1.3	88.5
CC(C)NC(=O)/C=C/C(=O)O	.	-5.8	1.2	1.2	.
Cc1ccc(CN2CCN(/N=C/c3cccs3)CC2)cc1	93.3	-2.8	0.9	1	106.2
